# Laboratory results reported in paper PMC4745115 (Nature communications, 2014).
# Tests used:
# BetP [1] = biological target: T1, BetP (Corynebacterium glutamicum, UniProt P54582, G153D); assay: tryptophan fluorescence titration, proteoliposomes; assay type: binding
# T1 sequence (P54582 1-595 G153D): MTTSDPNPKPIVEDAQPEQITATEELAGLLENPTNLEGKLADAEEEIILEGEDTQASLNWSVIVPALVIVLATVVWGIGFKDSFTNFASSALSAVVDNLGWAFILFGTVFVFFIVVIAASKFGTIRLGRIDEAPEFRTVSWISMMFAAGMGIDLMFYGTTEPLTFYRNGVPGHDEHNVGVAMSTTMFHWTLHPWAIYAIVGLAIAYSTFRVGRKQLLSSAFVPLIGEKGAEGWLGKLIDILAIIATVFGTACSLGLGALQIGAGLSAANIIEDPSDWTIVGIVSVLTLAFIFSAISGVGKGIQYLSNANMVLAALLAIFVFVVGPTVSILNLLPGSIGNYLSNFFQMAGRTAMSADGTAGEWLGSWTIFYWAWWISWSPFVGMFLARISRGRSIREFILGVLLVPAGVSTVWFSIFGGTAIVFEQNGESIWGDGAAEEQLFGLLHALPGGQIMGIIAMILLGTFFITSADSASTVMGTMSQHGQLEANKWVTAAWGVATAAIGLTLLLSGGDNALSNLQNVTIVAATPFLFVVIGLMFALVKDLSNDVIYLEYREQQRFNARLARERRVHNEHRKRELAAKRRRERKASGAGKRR
# In short: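 Strep-tagged BetP-G153D was expressed in E. coli, affinity-purified in DDM, and reconstituted into E. coli polar-lipid liposomes (lipid/protein 10:1 w/w, 250 mM KPi pH 7.5), used at 100 μg/ml protein. Substrate was 0.1–16 mM with 100 mM NaCl at pH 7.5, or 0.8–30 mM (pH 5.5) or 0.8–100 mM (pH 7.5) without NaCl. Excitation 295 nm; emission at 340 nm, eight readings averaged. Mean and SD were fitted for the binding constant.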
# BetP [2] = biological target: BetP (Corynebacterium glutamicum, UniProt P54582); assay: […]-betaine uptake in E. coli MKH13 expressing BetP; assay type: cell-based; details: 250 μM [14C]-betaine, NaCl titration, pH 7.5, 800 mOsmol/kg, 37 °C; labelled compound
# Chain of BetP (Corynebacterium glutamicum, UniProt P54582) (P54582 whole entry): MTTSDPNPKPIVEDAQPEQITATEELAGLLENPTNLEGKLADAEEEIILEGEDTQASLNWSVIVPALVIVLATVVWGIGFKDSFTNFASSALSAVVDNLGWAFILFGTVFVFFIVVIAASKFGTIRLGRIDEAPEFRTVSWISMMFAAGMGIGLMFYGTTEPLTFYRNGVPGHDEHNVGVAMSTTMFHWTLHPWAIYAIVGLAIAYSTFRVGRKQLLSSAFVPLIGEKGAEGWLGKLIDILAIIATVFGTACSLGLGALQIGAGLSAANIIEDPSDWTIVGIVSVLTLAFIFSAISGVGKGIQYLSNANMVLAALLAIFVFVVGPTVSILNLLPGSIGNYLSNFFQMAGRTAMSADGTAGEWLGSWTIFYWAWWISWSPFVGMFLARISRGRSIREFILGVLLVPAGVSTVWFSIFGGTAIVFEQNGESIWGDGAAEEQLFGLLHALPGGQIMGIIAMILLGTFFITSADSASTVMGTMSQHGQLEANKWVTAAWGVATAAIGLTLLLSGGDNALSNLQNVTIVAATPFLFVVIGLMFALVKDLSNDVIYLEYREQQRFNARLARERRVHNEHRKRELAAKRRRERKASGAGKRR
SMILES,Kd (BetP [1]),[14C]-betaine uptake in E. coli MKH13 expressing BetP (BetP [2])
C[N+](C)(C)CCO [Choline],1150 ± 90 µM,
C[N+](C)(C)CC(=O)[O-] [[14C]-betaine],,cells expressing BetP WT or the mutant N309A
